Screens deposited in PubChem by several laboratories.
STAT1 act-1 = increases IFN-gamma driven STAT1 reporter signal. NIH 3T3 STAT1-luciferase reporter, luminescence; 100% = IFN-gamma alone, no compound. activation (% of control), % at 5.5 µM. 200,000 tested, 2.6% active. AID 932;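 active = activation above the screen-wide mean activation plus 3 SD, cut at about 130% in these data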;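 note: raw ratio to IFN-gamma control signal so 100% means no change and 0% no light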
STAT1 inh = reduces IFN-gamma driven STAT1 reporter signal; 200,000 tested, 0.35% active; inhibition, % at 5.5 µM; AID 920; NIH 3T3 STAT1-luciferase reporter, luminescence;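 active = inhibition above a set limit, the mean inhibition across all tested compounds plus 3 SD, cut at about 34% in these data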;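 note: 0% = IFN-gamma with DMSO and 100% = IFN-gamma with 300 µM nifuroxazide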
STAT3 blocker = STAT3 signaling inhibition; U3A cells, IL-6 STAT3-luciferase reporter, luminescence; host cell line lacks STAT1; inhibition, % at 5.5 µM; 190,000 tested, 0.89% active; AID 862;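 active = inhibition above the mean inhibition across all screened compounds plus 3 SD, cut at about 44% in these data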;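 note: 0% = DMSO only wells and 100% = 100 µM nifuroxazide control wells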
STAT3 act-1 = increases IL-6 driven STAT3 reporter signal | U3A cells, IL-6 STAT3-luciferase reporter, luminescence; 100% = signal with IL-6 EC80 alone | activation (% of control), % at 5.6 µM | 190,000 tested, 0.91% active | AID 871;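 active = activation above the screen-wide mean of compound activation plus 3 SD, cut at about 130% in these data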;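 note: 0% = background luminescence of wells with medium and substrate only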
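Material: human U3A cells carrying STAT3-luciferase construct. Measured by: reporter luminescence signal. Timing: compound 1 h, then IL-6 6 h at 37 °C.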
APP 5'UTR act = APP 5'UTR luciferase reporter activation; activation, % at 2 µM; 190,000 tested, 1% active; AID 1276; SH-SY5Y APP 5'UTR luciferase reporter, luminescence; zero percent = DMSO vehicle wells;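 active = activation above a set limit, based on mean plus 3 SD of controls, cut at about 140% in these data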
NF-kB neuron act = raises NF-kB expression in human neuronal cells; fold change at 12.5 µM; 190,000 tested, 1.6% active; AID 1239; NF-kB reporter expression; hits give high values; in the data active = fold change above about 3.3
STAT3 act-2 = confirmation of STAT3 signaling activators; U3A STAT3-luciferase reporter, IL-6 potentiation, luminescence; U3A cells lack STAT1; 100 means same as IL-6 alone; AID 1267; 1,200 tested, 64% active; potentiation (% of control), % at 5.7 µM; shares compounds with STAT3 act-1;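 active = percent activation of the STAT3 luciferase reporter above a set limit taken from the earlier primary screen, cut at about 130% in these data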;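 note: 0% = background signal of medium plus substrate and 100% = median of IL-6 with DMSO wells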
NFkB act STAT3ct = NF-kappaB activation in STAT3 activator counter-screen | human cells, NF-kappaB reporter activation | 1,200 tested, 11% active | activation (% of control), % at 5.7 µM | shares compounds with STAT3 act-1; in the data active = activation above about 120%;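 note: reporter induced by TNF-alpha stimulation; 100% = median of stimulated DMSO wells and 0% = no signal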
STAT1 act-2 = STAT1 activation in STAT3 activator counter-screen. NIH 3T3 STAT1-luciferase reporter, IFN-gamma, luminescence. shares compounds with STAT3 act-1. 1,200 tested, 13% active. activation (% of control), % at 5.7 µM. AID 1318;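 active = activation above the solvent-only control well mean plus 3 SD, set per screening run, cut at about 120% in these data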;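 note: 100% = IFN-gamma with DMSO median signal so 100% means no change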
Active calls of the source: *; . = no result given; ! = not confirmed by another sample. Hits are enriched below; roughly 4.9% of the tested compounds scored in any of these assays.

SMILES	STAT1 act-1	STAT1 inh	STAT3 blocker	STAT3 act-1	APP 5'UTR act	NF-kB neuron act	STAT3 act-2	NFkB act STAT3ct	STAT1 act-2
CCOc1ccc(NC(=O)CN(C)CC(=O)Nc2cc(Cl)ccc2C#N)cc1OCC	87	14	-60	154*	9	0.76	132	99	92
O=C(NNC1=C(C(=O)C(F)(F)F)CCC1)c1ccccc1O	97	4	-80	177*	-17	1.5	148*	101	102
Cn1c(=O)c2c(c3ccccc31)OC(=O)CC2c1cccnc1 (centres undefined)	97	1	-34	137*	9	1.1	98	102	100
O=C1c2ccccc2CC1Sc1nnc(-c2ccccn2)o1 (centres undefined)	106	-7	-52	149*	33	1.4	130	104	101
Nc1nonc1C(=O)N/N=C/c1ccncc1	118	-17	5	100	-16	1.3	.	.	.
CCOC(=O)c1cnn(-c2ncnc3sc4c(c23)CCC4)c1N	94	6	-48	148*	19	1.2	149*	103	99
O=C(c1cccn2c(=O)c3cc(Br)ccc3nc12)N1CCN(c2ccccn2)CC1	96	4	-3	106	-3	1.2	.	.	.
Cc1cc(-c2ccc(Cl)cc2)c(C#N)c(N)n1	88	7	-57	148*	.	1	140*	102	107
COc1ccccc1C(=O)Nc1cc2cc(Br)ccc2oc1=O	104	-4	-44	137*	3	1.2	138*	114	134*
CCCSc1ncnc2c1oc1ccccc12	118	-20	12	91	-3	1.5	.	.	.
Cc1ccc(/C=N/n2cnc3sc(C)c(C)c3c2=O)o1	121	-23	9	92	-1	1.4	.	.	.
COC(=O)c1ccccc1OCCOc1ccccc1C(=O)OC	100	-1	-2	106	-3	1.2	.	.	.
CN=C1S/C(=C\c2ccc(N3CCOCC3)cc2C)C(=O)N1C	101	-1	-4	101	10	0.93	.	.	.
O=C(c1cc2c(s1)CCCC2)N1CCN(S(=O)(=O)c2ccccc2C(F)(F)F)CC1	100	0	-50	139*	-11	0.8	116	108	102
COc1ccccc1C/C(N)=N/OC(=O)c1ccc2c(c1)OCO2	106	-7	6	98	13	1.4	.	.	.
CCOc1ccccc1C(=O)Nc1cc(Cl)ccc1O	92	2	-16	115	1	0.82	.	.	.
CCOc1cc(-c2ccc(N)c(OCC)c2)ccc1N	98	2	-61	155*	-7	0.96	136*	102	98
COCCOc1cc(N(CC(=O)N(C)C)S(=O)(=O)c2ccccc2)c(Cl)cc1Cl	100	-1	7	104	4	1.1	.	.	.
Oc1c(/C=N/Nc2cccc3cccnc23)ccc2ccccc12	98	2	-5	105	87	1.8	.	.	.
N#Cc1cn(CC(=O)O)c2ccccc12	89	12	-41	140*	3	1.2	140*	102	92
CCN(CC)CCCNC(=O)c1cc2c(-c3ccc(Cl)cc3)nn(C)c2s1	90	11	-61	161*	3	1.1	156*	109	97
O=C(O)CCn1c(=S)n(CCC(=O)O)c2ccccc21	.	.	.	.	0	.	.	.	.
CNc1cc([N+](=O)[O-])ccc1N/C=C/C(=O)c1cccs1	105	-6	-92	176*	3	0.47	153*	106	101
Cc1ccc(NC(=O)c2cc(N3CCOCC3)nc3ccccc23)cc1	97	3	-54	153*	3	0.66	146*	102	97
CCOC(=O)c1ccc(N/C=C2/CCCC(C)C2=O)cc1 (centres undefined)	115	-25	6	95	16	2.5	.	.	.
SMILES	STAT1 act-1	STAT1 inh	STAT3 blocker	STAT3 act-1	APP 5'UTR act	NF-kB neuron act	STAT3 act-2	NFkB act STAT3ct	STAT1 act-2
Brc1ccccc1OCCOc1cccc2cccnc12	119	-21	4	98	0	1.4	.	.	.
COc1ccc(C2(C)NC(=O)N(CC(=O)Nc3ccc(S(=O)(=O)N4CCCC4)cc3)C2=O)cc1 (centres undefined)	90	9	3	100	-3	0.9	.	.	.
COc1nc2c(C)cccc2cc1-c1noc(-c2ccco2)n1	91	9	-70	163*	7	1.2	144*	109	99
Cn1c(O)c(C2=c3ccccc3=NC2=O)[nH]c1=S	88	13	-47	142*	1	1.1	155*	103	93
O=[N+]([O-])c1ccc(Cl)c(/C=N/N2CCN(c3ccccc3)CC2)c1	100	0	-40	145*	-6	1.4	135*	100	100
O=C(NC(=S)Nc1nc2c(s1)CCCC2)c1ccccc1	121	-24	-61	148*	191*	1.6	206*	142*	200*
Cc1nc(/N=C(\N)Nc2ccccc2)nc2ccccc12	106	-6	-67	165*	34	1.1	157*	106	108
CC(=O)N1CCC(=NNc2nc3ccccc3[nH]2)CC1	127	-29	-55	143*	124	0.9	144*	112	110
COc1ccc(NC(=O)c2[nH]c(C)c(C(C)=O)c2C)cc1	118	-22	-46	143*	28	1.9	159*	121*	129*
O=S(=O)(c1ccccc1)n1ccc2ccccc21	99	1	-41	139*	12	1	126	102	99
Cc1nnc(SCC(=O)NC2CCCc3ccccc32)n1-c1ccccc1 (centres undefined)	100	0	8	96	8	1.2	.	.	.
Oc1ccc(Br)cc1/C=N/N1CCN(Cc2ccccc2)CC1	105	-6	-3	102	-4	2.9	.	.	.
O=C1C=C(NCc2ccccc2)c2ccccc2C1=O	90	9	-48	146*	-9	0.4	132	98	92
CN(Cc1cc(=O)[nH]c2ccccc12)C(=O)c1ccccc1	104	-5	-36	136*	31	1.3	121	104	111
O=c1c(Cc2ccc(Cl)cc2)c(O)ccn1Cc1ccncc1	99	-2	17	90	6	1.1	.	.	.
